Assay outcomes deposited in PubChem BioAssay by The Scripps Research Institute Molecular Screening Center.
In the library only some 1.8% were active in any assay of this set; here they are far more common.
M4 PAM: human M4 muscarinic receptor positive allosteric modulators, primary screen, CHO-K1 cells, Fluo-8 calcium fluorescence; hit rate 0.4% among 360,000; activation, % at 3 µM; Muscarinic acetylcholine receptor M4 (Homo sapiens), P08173; AID 624126, 2012; CHO-K1 hM4/Gqi5, ACh EC20; 0% = ACh EC20, 100% = maximal ACh;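 active = activation above its plate's cutoff, the mean activation of sample wells plus 3 SD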
Target sequence (P08173 whole entry, looked up): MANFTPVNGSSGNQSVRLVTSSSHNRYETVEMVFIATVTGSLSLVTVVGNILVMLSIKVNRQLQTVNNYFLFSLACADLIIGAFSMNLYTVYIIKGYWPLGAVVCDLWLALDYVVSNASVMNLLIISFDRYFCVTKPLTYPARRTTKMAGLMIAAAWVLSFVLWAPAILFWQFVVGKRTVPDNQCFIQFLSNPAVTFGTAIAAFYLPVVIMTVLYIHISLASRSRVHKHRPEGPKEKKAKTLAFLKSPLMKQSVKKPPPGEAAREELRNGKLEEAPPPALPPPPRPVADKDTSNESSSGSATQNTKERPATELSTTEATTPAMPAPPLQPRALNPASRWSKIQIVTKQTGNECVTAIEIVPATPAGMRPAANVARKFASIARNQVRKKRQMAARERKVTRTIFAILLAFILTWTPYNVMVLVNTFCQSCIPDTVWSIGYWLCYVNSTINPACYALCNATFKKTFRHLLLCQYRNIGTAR
CHRM4 antagonist: human M4 muscarinic receptor antagonists, primary screen, CHO cells, Fluo-8 calcium fluorescence; Muscarinic acetylcholine receptor M4 (Homo sapiens), P08173; CHO-hM4 cells, ACh EC80; inhibition, % at 3 µM; hit rate 0.73% among 360,000; AID 624125, 2012;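 active = inhibition above its plate's cutoff, the mean inhibition of sample wells plus 3 SD, cut at about 27% in these data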;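 note: 0% = acetylcholine EC80 with DMSO and 100% = DMSO without agonist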
M5 PAM: human M5 muscarinic receptor positive allosteric modulators, primary screen, CHO-K1 cells, Fluo-8 calcium fluorescence | CHO-K1 hM5, ACh EC20 PAM; 0% = ACh EC20, 100% = ACh EC100 | activation, % at 3 µM | hit rate 0.3% among 360,000 | AID 624038, 2012;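 active = activation above the run cutoff, the mean activation of all test compounds plus 3 SD, cut at about 18% in these data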
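System: CHO-K1 hM5 cells. Reagent: acetylcholine, EC20 level. Compound dosing: single dose, 3 µM nominal final test concentration. Timing: Post-acetylcholine fluorescence recording 140 s. Detection: Fluo-8 calcium fluorescence. Read-out: % activation, ACh-normalized. Benchmarks: ACh EC20 and EC100 wells. Repeats: singlicate, one well per test compound.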
M5 antag: human M5 muscarinic receptor antagonists, primary screen, CHO cells, Fluo-8 calcium fluorescence | Muscarinic acetylcholine receptor M5 (Homo sapiens), P08912 | AID 624040, 2012 | CHO-hM5 cells, ACh EC80 | inhibition, % at 3 µM | hit rate 0.59% among 360,000;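 active = inhibition above a per-plate cutoff, the mean of that plate's test compounds plus 3 SD, cut at about 27% in these data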;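 note: 0% = acetylcholine EC80 with DMSO and 100% = DMSO without agonist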
M4 ag: human M4 muscarinic receptor agonists, primary screen, CHO-K1 cells, Fluo-8 calcium fluorescence. CHO-K1 hM4/Gqi5; vehicle 0%, full acetylcholine response 100%. hit rate 0.14% among 360,000. activation, % at 3 µM. Muscarinic acetylcholine receptor M4 (Homo sapiens), P08173;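 active = activation above the run mean over all test wells plus 3 SD, cut at about 32% in these data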;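 note: peak over basal fluorescence ratio per well then scaled between controls; 0% = DMSO wells and 100% = acetylcholine at EC100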
M5 ag: human M5 muscarinic receptor agonists, primary screen, CHO-K1 cells, Fluo-8 calcium fluorescence; CHO-K1 hM5 cells; 0% DMSO wells, 100% maximal acetylcholine response; activation, % at 3 µM; hit rate 0.19% among 360,000; AID 624037, 2012;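 active = activation above the run's mean over test compounds plus 3 SD, cut at about 23% in these data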;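 note: signal is peak over basal fluorescence ratio across the kinetic read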
Starred values were filed as active, the others as inactive.

SMILES	M4 PAM	CHRM4 antagonist	M5 PAM	M5 antag	M4 ag	M5 ag
COCCn1nnnc1CN1CCN(C(=O)c2ccco2)CC1	-1	-5	-2	6	1	-3
CC(C)N(Cc1nccn1C)C(=O)CC1C(=O)NCCN1Cc1ccc(F)cc1 (stereo not drawn)	-3	-4	10	-2	1	-1
Cc1ccc(S(=O)(=O)N(C)CC(=O)Nc2cc(C)ccn2)cc1	15	0	3	1	2	-1
CCCCCCC(=O)Oc1cccc(C2=CC(=O)CC(C)(C)C2=O)c1	2	-4	-1	4	0	1
COCCNCCOc1ccccc1-c1ccccc1	2	-1	19*	-11	2	-11
CC(C)(C)c1cccc(C2(O)C(=O)c3ccccc3C2=O)c1O	-26	0	-15	18	14	-3
CCC(=O)Nc1nnc(SCC(=O)NC2CCCC2)s1	10	-6	5	0	1	-1
CC(C)Cn1c(-c2ccncc2)n[nH]c1=S	5	-6	2	2	1	-2
Cn1nc(C(F)(F)F)c(-c2ccc(Br)cc2)c1NC(=O)Nc1ccc(F)cc1F	-14	8	-20	30*	14	9
Cc1ccc(CNC(=O)c2ccc(N3CCC4(CC3)CC(c3ccccc3)=NO4)c(NC(=O)c3c(Cl)cccc3Cl)c2)cc1	-1	1	1	12	3	3
COc1ccc2[nH]c(C(=O)NCCCn3ccnc3)cc2c1	-1	1	2	4	0	-2
O=C(NCCCc1ccc(F)cc1)C1CCC(=O)N(CCCN2CCCC2=O)C1 (stereo not drawn)	11	-3	8	-12	0	-2
Cc1cc(Cl)ccc1OCC(=O)NNC(=O)CCOc1ccccc1	10	-12	3	10	2	-3
COc1ccccc1N(C)S(=O)(=O)c1ccc(C(=O)Nc2cccc(Br)c2)cc1	-9	13	-21	25	10	1
CC(=O)c1cccc(NC(=O)c2ccc(C)o2)c1	-1	10	-3	10	1	0
C[N+](C)(C)C/C=C1/COCO1	-3	9	-16	92*	42*	100*
O=C(COC(=O)c1ccco1)NCCNC(=O)COC(=O)c1ccco1	19*	14	8	6	0	-1
Cc1cccc(C)c1OCC(=O)N(Cc1ccco1)C1CCS(=O)(=O)C1 (stereo not drawn)	-3	0	1	-1	32*	2
COc1cc(C(=O)NNC(=O)COc2ccc(C)cc2)ccc1OCC(=O)N1CCOCC1	23*	-8	0	-4	1	4
NS(=O)(=O)c1ccc(NC(=O)COC(=O)C2CC2)cc1	-1	10	-6	26	0	0
CC(=O)n1cc([C@H]2C=C(C(N)=O)O[C@@H](OCc3ccc(CO)cc3)C2)c2ccccc21	-7	16	-28	13	34*	29*
Cc1nn(C(=O)c2cc([N+](=O)[O-])ccc2Cl)c(C)c1Br	-6	10	-15	17	20	2
CCc1cc2c3c(c1)C(C)CC(C)(C)N3C(=O)C2=O (stereo not drawn)	-1	8	0	-9	-2	26*
O=C(N1CCCC1)C12CCC3CC(CC(C3)C1)C2	8	-14	19*	-6	0	-8
CCOc1ccccc1NC(=O)Nc1ccc2c(c1)CCC2	20*	-4	10	0	0	-2
